“And” between values parts separate entries of the source, which are not always exact repeats. Equal values may be shown once.

Data on six compounds can be found in publication PMC8320079 (ACS Omega, 2021).

For data set [1], the system named is Dalton's lymphoma (DL) cells. Put plainly: MTT-based cell viability assay, DL cells. Particulars: for SI PBMC/DL: selectivity index IC50 (PBMC)/IC50 (DL); for IC50: DL cells, MTT, 24 h, mean ± S.D. The essentials: (§1)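 Test compound dilutions in PBS (pH 7.4), 0 and 0.01–100 μM, applied for 24 h. DL cells were grown in RPMI-1640 with 10% FBS and antibiotics at 37 °C, 5% CO2, and subcultured at 80% confluency. Formazan was read at 570 nm. IC50 came from a four-parameter nonlinear fit of % cytotoxicity versus log concentration. Cisplatin reference; mean ± S.D., n = 3. SI = IC50(PBMC)/IC50(DL or EAC); PBMCs were tested at 0.01–400 μM.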

The test system of data set [2] is Ehrlich ascites carcinoma (EAC) cells. Put plainly: MTT-based cell viability assay, EAC cells. Conditions: for SI PBMC/EAC: selectivity index IC50 (PBMC)/IC50 (EAC); for IC50: EAC cells, MTT, 24 h, mean ± S.D. The method, boiled down: as §1
Data set [3] concerns peripheral blood mononuclear cells (PBMCs). In words: MTT-based cell viability assay, normal cells. Particulars: for IC50: PBMCs (normal cells), 24 h, mean ± S.D. The essentials: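 Nontumorigenic PBMCs were exposed 24 h to test compound at 0 and 0.01–400 μM in PBS (pH 7.4), using the same culture and dosing conditions as the tumour lines. MTT formazan was read at 570 nm. Percent cytotoxicity was plotted against log concentration, and IC50 taken from a nonlinear fit (bottom and top asymptotes, centre, Hill slope). Cisplatin reference; mean ± S.D.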

The next data set has as its system DL cell line. In words: Apoptosis, AO/EB dual staining, DL cells. The data set is classed as cell-based. Particulars: 24 h.
For the next data set, the system named is EAC cell line. In words: Apoptosis, AO/EB dual staining, EAC cells. The data set is classed as cell-based. Particulars: 24 h. The essentials:
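Cells (1 × 10^6) exposed 24 h to test compound at 0.01, 0.1, 0.5, 1, 5 and 10 μM; washed twice with PBS (pH 7.4); stained 5 min in a dark cold room with acridine orange and ethidium bromide, 100 μg/mL each in PBS. Fluorescence microscopy in three replicates, about 1000 cells counted per group; orange/red nuclei scored as apoptotic (%). Cisplatin reference; mean ± S.D., n = 3, one-way ANOVA.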

Data set [4] can be described thus: DMSO-d6 stability study by 31P{1H} and 1H NMR. The data set is classed as physicochemical. Conditions: for stability over time in DMSO-d6: 31P{1H} and 1H NMR at time intervals over 6 h.
Data set [5] in a line: Solubility noted as property of the isolated complex. It counts as physicochemical. Particulars: qualitative.

As to `Cc1ccc(C(C)C)cc1.[Cl][Os-]([Cl])[P+](c1ccccc1)(c1ccccc1)c1ccccc1` [Compound 3, [OsCl2(η^6-p-cymene)(PPh3)]], in data set [1], the “SI PBMC/DL” value was 1.33. The “SI PBMC/EAC” value in data set [2] was 1.22. Also, the midpoint of inhibition in data set [3], the IC50, lay at 149.9 ± 1.2 µM.
As to `Cc1ccc(C(C)C)cc1.[Cl][Ge-]([Cl])[Cl].[Cl][Os-]1[P+](c2ccccc2)(c2ccccc2)C[P+]1(c1ccccc1)c1ccccc1` [Compound 8, [OsCl(η^6-p-cymene)(κ^2-dppm)]^+GeCl3^–], the IC50 in data set [1] was 8.3 ± 0.05 µM; in data set [2] it was 18.2 ± 0.05 µM; in data set [3], 161 ± 2.8 µM. Also, the “SI PBMC/DL” value in data set [1] amounted to 19.42. The “SI PBMC/EAC” value in data set [2] is on record as 8.86. For the same compound, the “cytotoxicity in normal cells, in words” value in data set [3] (PBMCs) is “negligible cytotoxicity”. For the same compound, the apoptosis-inducing ability entry with DL cell line is “stronger apoptosis-inducing ability than the rest of the tested compounds”; in the data set with EAC cell line, “inducing apoptotic cell death”. Moreover, the “stability over time in DMSO-d6” value in data set [4] was “some decomposition of the complex occurs”. The “stability in DMSO (properties line of the synthesis)” value (“stability in DMSO” below) in data set [4] is “somewhat stable in DMSO”. The “solubility in DMSO” value in data set [5] is recorded as “sparingly soluble”.
Turning to `Cc1ccc(C(C)C)cc1.[Cl][Os-]1[P+](c2ccccc2)(c2ccccc2)C[P+]1(c1ccccc1)c1ccccc1.[Cl][Sn-]([Cl])[Cl]` [Compound 10, [OsCl(η^6-p-cymene)(κ^2-dppm)]^+SnCl3^–], in data set [1], it took 15.8 ± 0.05 µM to reach half-maximal inhibition (IC50) and the “SI PBMC/DL” value was 9.18. Besides, in data set [2], inhibition was half-maximal at 21.4 ± 0.57 µM (IC50) and the “SI PBMC/EAC” value turned out to be 6.78. For the same compound, the IC50 in data set [3] was determined as 145 ± 1.8 µM. In addition, in data set [4], the “stability over time in DMSO-d6” value was “stable in DMSO-d6 for as long as 6 h” and the “stability in DMSO” value was “stable in DMSO”. In data set [5], the “solubility in DMSO” value was “readily soluble”.
As to `N.N.[Cl][Pt][Cl]` [cisplatin, reference compound], the IC50 in data set [1] is 0.19 ± 0.07 µM; in data set [2], 0.37 ± 0.1 µM; in data set [3], 15.04 ± 0.05 µM. Further, the “SI PBMC/DL” value in data set [1] was 79.2 and 79.15. For the same compound, the “SI PBMC/EAC” value in data set [2] stood at 40.64.
Regarding “[OsCl(η^6-p-cymene)(PPh3)(GeCl3)] [Compound 7]”, in data set [1], inhibition was half-maximal at 93 ± 2.8 µM (IC50) and the “SI PBMC/DL” value was 4.28. The “SI PBMC/EAC” value in data set [2] came out at 3.83. Besides, the concentration for half-maximal inhibition (IC50) in data set [3] amounted to 397.6 ± 3.5 µM. Besides, in data set [4], the “stability over time in DMSO-d6” value was “somewhat less stable in DMSO-d6” and the “stability in DMSO” value was “unstable in DMSO”. In addition, the “solubility in DMSO” value in data set [5] is “sparingly soluble”.
Turning to “[OsCl(η^6-p-cymene)(PPh3)(SnCl3)] [Compound 11]”, in data set [1], the IC50 was 63.7 ± 1.3 µM and the “SI PBMC/DL” value is recorded as 6.72. Further, in data set [2], the IC50 was 87.3 ± 1.6 µM and the “SI PBMC/EAC” value was found to be 4.90. Also, the “solubility in DMSO” value in data set [5] was “soluble in DMSO”.

The IC50 is the concentration at which inhibition is half-maximal. A low value points to greater potency.
